Measured values pooled from the literature.
Protocols differ between the studies behind these lines.
Target: Histamine H3 receptor (HRH3, Homo sapiens, UniProt Q9Y5N1)
Method: radioligand

Structure (SMILES) | test | conditions | Ki
CCC(=O)c1ccc(OCCCCCCN2CCCC(C)C2)cc1 (centres unmarked) | ligand displacement | cell membranes | 39 nM
c1ccc(CNc2ccnc(Nc3ccc(OCCCN4CCCCC4)cc3)n2)cc1 | ligand displacement | cell membranes | 4.49 nM
CC1CCCN(CCCCCCOc2ccc(-c3ccccc3)cc2)C1 (centres unmarked) | ligand displacement | cell membranes | 147 nM
O=C1NC(=O)C(c2ccccc2)(c2ccc(OCCCN3CCCCC3)cc2)N1 (centres unmarked) | ligand displacement | cell membranes | 579 nM
CN1CCN(c2cc(Nc3ccc(OCCCN4CCCCC4)cc3)nc(N)n2)CC1 | ligand displacement | cell membranes | 11.8 nM
CN(C)c1ccc(/C=C/C=C2\CCc3cc(OCc4ccc(OCCCN5CCCCC5)cc4)ccc3C2=O)cc1 | ligand displacement | cell membranes | 68 nM
CCCCN1CCC(COC(=O)c2ccc(N)c(OCF)c2)CC1 | cell-free assay |  | 3100 nM
O=C1CCCc2ccc(OCCCN3CCCCC3)cc21 | ligand displacement | cell membranes | 89 nM
CCCc1ccc(OCCCCCCN2CCCC(C)C2)cc1 (centres unmarked) | ligand displacement | cell membranes | 85.9 nM
CN(C)c1ccc(/C=C2\CCc3ccc(OCc4ccc(OCCCN5CCCCC5)cc4)cc3C2=O)cc1 | ligand displacement | cell membranes | 97 nM
O=C1NC(c2ccccc2)(c2ccccc2)C(=O)N1CCCN1CCCCC1 | ligand displacement | cell membranes | 6.15 nM
